Laboratory results taken from ChEMBL document CHEMBL1158426, “Semisynthesis and pharmacological activities of Tetrac analogs: angiogenesis modulators” (Bioorg Med Chem Lett, 2009).

Columns and labels:
Mus musculus = organism: Mus musculus; assay: Antiangiogenic activity in […] mouse assessed as inhibition of FGF-induced angiogenesis at 10 ug/Matrigel plug measured after 15 days of Matrigel injection using […] reagent staining by ELISA; type: functional; details: in the assay text read “after 14 days” for “after 15 days”
Outline: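 Mice housed 4 per cage at 20–24 °C, 60–70% humidity, 12 h light/dark, food and water ad libitum, with 5 days' acclimation. Matrigel thawed overnight at 4 °C, kept on ice, injected subcutaneously with FGF. Dissected plugs were stripped of peritoneum, homogenized in ddH₂O for 5–10 min, and spun at 4000 rpm for 10 min. Supernatant was mixed with Drabkin's reagent for 15–30 min at room temperature for hemoglobin measurement.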

Gallus gallus = organism: Gallus gallus; assay: Antiangiogenic activity in chicken embryo chorioallantoic membrane model assessed as inhibition of FGF-induced angiogenesis at 1 uM treated 1 hr after FGF challenge measured after 48 hrs relative to control; type: functional, tissue-based
Outline: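 Live chick chorioallantoic membrane was exposed to FGF with or without test agent, with PBS as a control. New vessel formation was scored as branch points and reported as mean ± SEM, n = 8. Percent inhibition was calculated against the FGF control.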

[1] = Dissociation constant, pKa of the compound; type: physicochemical

| pKa [1] | Structure (SMILES) | inhibition (INH) (Mus musculus) [%] | inhibition (Gallus gallus) [%] |
| --- | --- | --- | --- |
|  | O=C(Cc1cc(I)c(Oc2cc(I)c(O)c(I)c2)c(I)c1)N1CCCCC1 | 104 | 15 |
|  | CC(C)(C)OC(=O)Cc1cc(I)c(Oc2cc(I)c(O)c(I)c2)c(I)c1 | 95 | 88 |
| 4.3 | O=C(O)Cc1cc(I)c(Oc2cc(I)c(O)c(I)c2)c(I)c1 [TETRAC] | 90 | 85 |
|  | O=C(O)Cc1cc(I)c(Oc2cc(I)c(OCC3CO3)c(I)c2)c(I)c1 (configuration not stated) | 100 | 62 |
|  | CC(C)[Si](OC(=O)Cc1cc(I)c(Oc2cc(I)c(O)c(I)c2)c(I)c1)(C(C)C)C(C)C | 104 | 75 |
|  | CC(C)[Si](OC(=O)Cc1cc(I)c(Oc2cc(I)c(OCC3CO3)c(I)c2)c(I)c1)(C(C)C)C(C)C (configuration not stated) | 100 | 96 |
|  | O=C(Cc1cc(I)c(Oc2cc(I)c(OCC3CO3)c(I)c2)c(I)c1)OCC1CO1 (configuration not stated) | 100 | 31 |
|  | O=C(Cc1cc(I)c(Oc2cc(I)c(OCC3CO3)c(I)c2)c(I)c1)N1CCCCC1 (configuration not stated) | 80 | 44 |
